The assay has as its system Plasmodium yoelii. Put plainly: NOVARTIS: Antimalarial liver stage activity measured as reduction in Plasmodium yoelii schizont area in HepG2-A16-CD81 cells by immuno-fluorescence, and median schizont size at 10uM compound concentration. The assay is classed as functional, organism-based. The settings on record: for IC50: Plasmodium yoelii, HepG2-A16-CD81. The gist of the method:
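Host and parasite nuclei stained with Hoechst 33342, parasites with αPyHSP70 antibody; 25 images per well by high-content imaging; median parasite (schizont) area measured by automated image analysis, ~50 schizonts per experiment, two or more independent experiments.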

The structures appear in SMILES notation.

The IC50 is the concentration needed to halve the response being measured. Higher therefore signals weaker potency. `CN1CCN(c2ccc(Nc3c4ccccc4nc4ccccc34)cc2)CC1` registered a Schizont size of 45.82 um and an IC50 of 547 nM.

As to `c1ccc2cc3c(N4CCN(CCN5CCN(c6ccnc7cc8ccccc8cc67)CC5)CC4)ccnc3cc2c1`, the Schizont size was found to be 135.69 um and the IC50 was 2910 nM.

Turning to `COc1ccc(-c2c(C(F)(F)F)nn(C)c2NC(=O)Nc2ccc(F)cc2F)cc1`, the Schizont size is recorded as 103.33 um and half-maximal inhibition (IC50) required 3450 nM.

As to `O=C(c1cccs1)N1CCN(c2ccc([N+](=O)[O-])c(NC3CC3)c2)CC1`, the Schizont size is recorded as 83.6 um and the IC50 was 692 nM.

`CCc1ccccc1N=C1c2c(cccc2[N+](=O)[O-])C(=O)C1C(C)=O` (stereo not drawn) gave a Schizont size of 83.4 um and an IC50 of 2030 nM.

`CCOC(=O)c1c(NC(C)=O)sc2c1CCN(C(C)C)C2`: the Schizont size was 93.21 um and the IC50 was determined as 3010 nM.

In turn, `O=C(c1cccc(Cl)c1)N1CCN(c2ccc([N+](=O)[O-])c(NC3CC3)c2)CC1` came in with a Schizont size of 102.71 um and an IC50 of 3200 nM.

In the case of `Oc1cccc(Nc2nc(NCC3CCCO3)c3ccccc3n2)c1` (stereo not drawn), the Schizont size is 74.32 um and the IC50 was 1040 nM.

`COc1ccc2nc(-c3ccccc3)cc(NCCN(C)C)c2c1`: the Schizont size was 69.1 um and the IC50 came out at 570 nM.

Turning to `c1ccc2c(NCCc3c[nH]cn3)c3ccccc3nc2c1`, the Schizont size is listed as 110.22 um and the IC50 was 706 nM.

Take `CCOC(=O)C1=C(c2ccccc2)N=c2sc(=Cc3cc(C)n(-c4ccc(F)cc4)c3C)c(=O)n2C1c1cccc(OC)c1OC` (stereo not drawn): the Schizont size was 106.25 um and the half-inhibitory concentration (IC50) was determined as 2450 nM.

The compound `OC(CNC1CCCCC1)Cn1c2ccccc2c2ccccc21` (stereo not drawn) showed a Schizont size of 143.41 um and an IC50 of 3920 nM.

Take `CCCN(CCC)CCCNc1ccc(C(=O)Nc2ccc(C)c(F)c2)cc1[N+](=O)[O-]`: the Schizont size was 83.5 um and the IC50 is 646 nM.

As for `Cc1cc(OC(C)C(=O)N2CCc3ccccc32)ccc1Cl` (stereo not drawn), the Schizont size was 59.6 um and 776 nM corresponded to half-maximal inhibition (IC50).

On to `O=C(Nc1ccc(-c2nc3cc(NC(=O)c4ccc(Br)o4)ccc3[nH]2)cc1)c1ccc(Br)o1`, for which the Schizont size came out at 101.14 um and half-maximal inhibition (IC50) was put at 812 nM.

Compound `O=C(c1cccc([N+](=O)[O-])c1)c1ccc(Cl)c(Cl)c1` showed a Schizont size of 108.65 um and an IC50 of 3810 nM.

`c1ccc(Nc2ccnc(Nc3ccccc3)n2)cc1` returned a Schizont size of 92.37 um and an IC50 of 1480 nM.

`COc1ccc(Nc2cc(C)nc(NCc3ccccc3)n2)cc1` gave a Schizont size of 57.82 um and an IC50 of 636 nM.

The compound `CCN(CC)CCN(Cc1cc2ccc(C)cc2[nH]c1=O)C(=S)NC(C)c1ccccc1` (stereo not drawn) returned a Schizont size of 66.17 um and an IC50 of 883 nM.

As for `COC(=O)C1=C(C)NC2=C(C(=O)CC(c3ccccc3Cl)C2)C1c1ccc([N+](=O)[O-])cc1` (stereo not drawn), the Schizont size is 61.06 um and the IC50 stood at 842 nM.

In turn, `COc1ccc(C2CC(=O)C3=C(C2)NC(C)=C(C(=O)OC(C)C)C3c2cccc(C)c2)cc1OC` (stereo not drawn) returned a Schizont size of 90.91 um and an IC50 of 1840 nM.

Compound `Cc1cc(Nc2cccc(F)c2)nc(NCc2ccccc2)n1` had a Schizont size of 73.06 um and an IC50 of 1110 nM.

Regarding `CC1CC(N(C(=O)c2ccc(Cl)cc2Cl)c2ccccc2)c2ccccc2N1C(=O)c1ccc(Cl)cc1` (stereo not drawn), the Schizont size was 110.64 um and 3640 nM corresponded to half-maximal inhibition (IC50).

Take `O=c1c2c([nH]c3ccccc13)CCCCCC2`: the Schizont size is 42.48 um and the midpoint of inhibition, the IC50, lay at 727 nM.

As to `CC(C)c1nc(N2CCN(C(=O)Nc3ccccc3)CC2)c(C#N)c2c1COC(C)(C)C2`, the Schizont size is listed as 82.25 um and the IC50 amounted to 1020 nM.

In turn, `Br.O=C(Cn1ccc(=NCc2ccccc2)cc1)c1ccc(I)cc1` displayed a Schizont size of 44.99 um and a half-maximal inhibitory concentration (IC50) of 825 nM.

The compound `COc1ccc(C2CC(=O)C3=C(C2)NC(C)=C(C(=O)OC2CCCC2)C3c2cccc(C)c2)cc1OC` (stereo not drawn) yielded a Schizont size of 66.8 um and an IC50 of 779 nM.

`c1ccc(OCCOc2ccc(Nc3c4ccccc4nc4ccccc34)cc2)cc1` yielded a Schizont size of 41.33 um and an IC50 of 559 nM.

`CC(=O)N1c2ccc(C)cc2C(C)(c2ccccc2)CC1(C)C` (stereo not drawn) had a Schizont size of 105.42 um and an IC50 of 1250 nM.

`CCOc1ccc2[nH]c(=O)c(CN(CCN(CC)CC)C(=S)NCCCN(CC)CC)cc2c1` had a Schizont size of 120.76 um and an IC50 of 2170 nM.

`CCCCCCCCn1c(C)[n+](CC)c2cc(C(=O)OCC)ccc21.[I-]` showed a Schizont size of 63.77 um and an IC50 of 990 nM.

The compound `FC(F)(F)c1ccccc1NC(=S)N1CCCN(c2nc3ccc(Cl)cc3s2)CC1` showed a Schizont size of 91.85 um and an IC50 of 1620 nM.

The compound `Cc1ccc(-c2cn3c([n+]2-c2ccccc2)SCC3)cc1.[Br-]` yielded a Schizont size of 62.52 um and a half-inhibitory concentration (IC50) of 1090 nM.

As to `Cl.Fc1ccccc1Nc1nc(NCc2ccccc2)c2ccccc2n1`, the Schizont size was 37.58 um and the IC50 came out at 690 nM.

The compound `C=CC[N+]1(CC#Cc2cccc3ccccc23)CCCCC1.[Br-]` returned a Schizont size of 80.06 um and an IC50 of 908 nM.

`CCCCCCOc1ccc(C(C)=NNC2=NCCN2)cc1[N+](=O)[O-]` gave a Schizont size of 60.96 um and an IC50 of 784 nM.

For the compound `Brc1ccc(-c2cn3c([n+]2-c2ccccc2)SCC3)cc1.[Br-]`, the Schizont size is recorded as 78.7 um and the IC50 came to 828 nM.

`Fc1ccc(Nc2nc(NCc3ccccc3)c3ccccc3n2)cc1` returned a Schizont size of 154.58 um and an IC50 of 3790 nM.

For the compound `O=C(c1ccc([N+](=O)[O-])cc1)c1ccc(Cl)c(Cl)c1`, the Schizont size was 109.39 um and the IC50 was 1640 nM.

`CCC(=O)NC(c1ccccc1Cl)c1cc(Cl)c2cccnc2c1O` (stereo not drawn): the Schizont size was 55.11 um and it took 1010 nM to reach half-maximal inhibition (IC50).

Compound `Nc1cccc(C(=O)Nc2ccc(Oc3cccc(Oc4ccc(NC(=O)c5cccc(N)c5)cc4)c3)cc2)c1` showed a Schizont size of 90.81 um and an IC50 of 1760 nM.

Compound `O=[N+]([O-])c1cc(C(F)(F)F)ccc1N1CCCN(C(=S)Nc2ccccc2)CC1` registered a Schizont size of 93.73 um and an IC50 of 2230 nM.

For `CCN1CCN(c2cc(C)c3cc(NC(=O)c4cc(OC)cc(OC)c4)ccc3n2)CC1`, the Schizont size came out at 113.77 um and the IC50 is 3740 nM.

Turning to `COC(=O)c1c(-c2c(Cl)cccc2Cl)noc1NC(=O)NN1CCCCC1`, the Schizont size is recorded as 75.67 um and half-maximal inhibition (IC50) was put at 647 nM.

As for `CN(C)CCCN(Cc1cc2cc3c(cc2[nH]c1=O)OCO3)C(=S)Nc1cccc(Cl)c1`, the Schizont size was found to be 60.22 um and 818 nM corresponded to half-maximal inhibition (IC50).

With `CCCCOc1ccc(N(C(C)=O)C2=C(N3CCOCC3)C(=O)c3ccccc3C2=O)cc1`, the Schizont size stood at 74.84 um and it took 1790 nM to reach half-maximal inhibition (IC50).

`CSc1nnc(-c2cccc([N+](=O)[O-])c2)n1Cc1ccccc1` had a Schizont size of 97.38 um and an IC50 of 2510 nM.

For the compound `CC(=O)N(C1=C(N2CCOCC2)C(=O)c2ccccc2C1=O)c1ccc(I)cc1`, the Schizont size is listed as 50.1 um and it took 602 nM to reach half-maximal inhibition (IC50).

The compound `CC(C)NCC(O)Cn1c2ccc(Cl)cc2c2cc(Cl)ccc21` (stereo not drawn) registered a Schizont size of 88.41 um and an IC50 of 2970 nM.

Consider `CN(C)c1cc[n+](CC(=O)Nc2ccc(Cl)cc2)cc1.[Cl-]`, for which the Schizont size was 69.62 um and the IC50 came out at 584 nM.

In the case of `Cc1ccnc(NC(c2ccc3ccccc3c2)c2ccc3cccnc3c2O)c1` (stereo not drawn), the Schizont size came out at 26.72 um and half-maximal inhibition (IC50) was put at 556 nM.

On to `CCc1cc2c(cc1-c1csc(NC(=N)N)n1)C(C)(C)CCC2(C)C`, for which the Schizont size is recorded as 92.27 um and the midpoint of inhibition, the IC50, lay at 2900 nM.

On to `CC(=O)N(C1=C(N2CCOCC2)C(=O)c2ccccc2C1=O)c1cccc(Cl)c1`, for which the Schizont size was 43.73 um and half-maximal inhibition (IC50) required 744 nM.

In the case of `Cc1ccc(Nc2cc(C)nc(NCc3ccccc3)n2)c(C)c1`, the Schizont size is reported as 89.14 um and half-maximal inhibition (IC50) required 1300 nM.

`CCCCc1c(C)nc2c(OC)cccc2c1O` had a Schizont size of 42.59 um and an IC50 of 561 nM.

`Cc1cccc(-c2cc3nc(C)c(C)c(O)n3n2)c1` registered a Schizont size of 67.43 um and an IC50 of 1100 nM.

Consider `CCCCCc1c(C)c(C#N)c2nc3ccccc3n2c1NCCN(CC)CC`, for which the Schizont size is recorded as 74 um and it took 702 nM to reach half-maximal inhibition (IC50).

Take `COc1ccc(C2Sc3ccccc3N=C3C2=C(O)c2ccccc23)cc1` (stereo not drawn): the Schizont size was found to be 39.14 um and the IC50 was 706 nM.

In turn, `Cl.Nc1ccc(N2CCCCCC2)cc1` displayed a Schizont size of 77.66 um and an IC50 of 1950 nM.

Consider `Cc1ncc(CCCCN(C)C)c2c1[nH]c1ccccc12`, for which the Schizont size came out at 132.56 um and it took 2770 nM to reach half-maximal inhibition (IC50).

On to `CCC[n+]1cccc2ccc3cccnc3c21`, for which the Schizont size is recorded as 43.42 um and the IC50 stood at 903 nM.

The compound `Cc1cn2c3ccccc3n(CCN3CCCC3)c2n1` gave a Schizont size of 126.09 um and an IC50 of 1070 nM.

`CC(=O)Nc1nc(C)c(-c2csc(Nc3ccc(C)cc3)n2)s1` came in with a Schizont size of 104.48 um and an IC50 of 1890 nM.

The compound `O=C(c1cnsn1)N1CCCC(COc2cccc(CN3CCC(Cc4ccccc4)CC3)c2)C1` (stereo not drawn) registered a Schizont size of 69.41 um and an IC50 of 609 nM.

For the origin of these results see ChEMBL document CHEMBL1789904, “Imaging of Plasmodium liver stages to drive next-generation antimalarial drug discovery” (Science, 2011).
